Source: paper PMC12078793 (Nature Communications, 2025)

Experiments:
[1] = Blood PTH analog concentrations; assay type: in vivo; settings: female, CD-1, mouse, serum, sc, 10 nmol/kg
[2] = molecular target: bovine serum albumin (bovine) (UniProt P02769); assay: BLI
pHL2-hPTH1R = molecular target: T1, pHL2-hPTH1R (Homo sapiens, UniProt Q03431); assay: Receptor internalization in GPG-10 cells; assay type: cell-based; settings: 1x10-8 to 1x10-5 M, fluorescence ratio 485/405, n = 3
T1 sequence (Q03431 106-593 limits assumed): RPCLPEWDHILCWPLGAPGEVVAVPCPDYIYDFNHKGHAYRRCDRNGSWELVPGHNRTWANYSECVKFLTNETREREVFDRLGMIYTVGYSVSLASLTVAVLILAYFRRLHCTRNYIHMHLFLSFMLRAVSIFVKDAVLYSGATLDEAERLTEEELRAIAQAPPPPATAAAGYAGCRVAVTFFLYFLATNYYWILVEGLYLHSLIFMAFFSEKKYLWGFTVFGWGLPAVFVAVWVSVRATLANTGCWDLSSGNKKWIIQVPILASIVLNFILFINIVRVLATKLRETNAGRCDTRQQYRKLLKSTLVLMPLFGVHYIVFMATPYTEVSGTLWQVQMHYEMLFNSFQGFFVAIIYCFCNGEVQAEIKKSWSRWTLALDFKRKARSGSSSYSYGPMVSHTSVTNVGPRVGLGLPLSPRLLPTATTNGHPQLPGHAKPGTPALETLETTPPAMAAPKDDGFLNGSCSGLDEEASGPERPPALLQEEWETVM
Method in brief: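 Assay used HEK293 cells stably expressing glosensor plus hPTH1R with pHluorin2 inserted in the ECD E2 region. Confluent monolayers were rinsed with HBSS (0.1% BSA, 10 mM HEPES, pH 7.4), and baseline was recorded for 10 min: 535 nm emission with alternating 485/405 nm excitation at 1-min cycles. Ligand was then added and reading continued for 90 min. The AUC of the 485/405 ratio vs time was taken at each concentration.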

bovine serum albumin (bovine), sequence (P02769 25-607): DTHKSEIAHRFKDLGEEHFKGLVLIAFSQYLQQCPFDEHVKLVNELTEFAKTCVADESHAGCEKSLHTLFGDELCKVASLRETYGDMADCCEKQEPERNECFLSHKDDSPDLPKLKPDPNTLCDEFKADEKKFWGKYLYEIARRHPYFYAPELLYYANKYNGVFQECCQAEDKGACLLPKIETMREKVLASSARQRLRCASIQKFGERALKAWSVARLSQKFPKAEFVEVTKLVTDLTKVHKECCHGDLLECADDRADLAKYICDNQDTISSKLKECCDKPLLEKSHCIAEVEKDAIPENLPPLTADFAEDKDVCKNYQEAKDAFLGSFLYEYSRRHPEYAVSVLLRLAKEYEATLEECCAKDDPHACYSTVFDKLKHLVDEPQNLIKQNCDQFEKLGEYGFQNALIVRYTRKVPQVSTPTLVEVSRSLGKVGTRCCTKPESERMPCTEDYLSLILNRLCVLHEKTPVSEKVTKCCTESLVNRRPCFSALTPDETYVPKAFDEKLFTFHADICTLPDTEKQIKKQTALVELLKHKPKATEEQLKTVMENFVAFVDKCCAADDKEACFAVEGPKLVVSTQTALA

CC[C@H](C)[C@H](NC(=O)[C@H](CCC(=O)O)NC(=O)[C@H](CO)NC(=O)[C@@H](NC(=O)[C@@H](N)CO)C(C)C)C(=O)N[C@@H](CCC(N)=O)C(=O)N[C@@H](CC(C)C)C(=O)N[C@@H](CCSC)C(=O)N[C@@H](Cc1cnc[nH]1)C(=O)N[C@@H](CC(N)=O)C(=O)N[C@@H](CC(C)C)C(=O)NCC(=O)N[C@@H](CCCCN)C(=O)N[C@@H](Cc1cnc[nH]1)C(=O)N[C@@H](CC(C)C)C(=O)N[C@@H](CC(N)=O)C(=O)N[C@@H](CO)C(=O)N[C@@H](CCSC)C(=O)N[C@@H](CCC(=O)O)C(=O)N[C@@H](CCCNC(=N)N)C(=O)N[C@H](C(=O)N[C@@H](CCC(=O)O)C(=O)N[C@@H](Cc1c[nH]c2ccccc12)C(=O)N[C@@H](CC(C)C)C(=O)N[C@@H](CCCNC(=N)N)C(=O)N[C@@H](CCCCN)C(=O)N[C@@H](CCCCN)C(=O)N[C@@H](CC(C)C)C(=O)N[C@@H](CCC(N)=O)C(=O)N[C@@H](CC(=O)O)C(=O)N[C@H](C(=O)N[C@@H](Cc1cnc[nH]1)C(=O)N[C@@H](CC(N)=O)C(=O)N[C@@H](Cc1ccccc1)C(N)=O)C(C)C)C(C)C [PTH(1-34)]
half-life [1]: 18 min

Palm-M-PTH(1-14) (peptide)
fold lower estimated KD than the non-lipidated counterpart M-PTH(1-14) [2]: > 3 fold

L11,dW12,W23,Y36-PTHrP(7-36)
PHL2-PTH1R internalization into acidic compartments (pHL2-hPTH1R): did not induce internalization
